# Assay results taken from PubChem BioAssay.
# Unmarked numbers belong to inactive results. Results filed as inconclusive are left out. Calls of active or inactive are those of the source.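 How the source made its calls, unless noted: active means cell viability at or below a set limit in both duplicate runs, the limit being the all-compound median minus 4 SD (cut at about 23% in these data, passing the limit was not always enough); inconclusive means no clear call, values can overlap the other calls; inactive means the rest.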
# Columns and labels:
# [1] = S. cerevisiae growth inhibition in permissive medium (OD615), pilot counter-assay for S. cerevisiae lifespan shortening project, permissive growth control (AID 705;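 active means growth inhibition above 25% in both replicates, a cutoff set 3 SD above the mean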); conditions: OD615, 24 h, at 10 µM, hits give high values
# Procedure, shortened: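 System: Engineered DeaD yeast | Buffer or medium: SC raffinose/galactose permissive medium | Doses: 10 µM single dose, 0.25% DMSO | Times: 24 h exposure, 30 °C | Measured by: OD615 turbidity read | Read-out: Yeast growth inhibition indicated by reduced 24 h OD615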
# [2] = S. cerevisiae growth inhibition in restrictive medium, OD615, pilot screen, restrictive growth control, yeast lifespan reduction project (AID 706;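 active means growth inhibition above a set limit, 3 SD over mean compound inhibition, in both replicates, cut at about 43% in these data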;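 further: modified DeaD lifespan yeast strain shifted to restrictive glucose medium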); conditions: OD615, 48 h, at 10 µM, hits give high values
# Procedure, shortened: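 Assay system: engineered S. cerevisiae DeaD strain; Buffer or medium: CSMM-D glucose medium; Dosing: 10 µM compound, 0.25% DMSO; Times: cell pre-growth 4 h, compound exposure 48 h, 30 °C; Detection: absorbance (optical density) measured at 615 nm.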
# [3] = doxorubicin toxicity protection in MRP-1 cells – H69AR cells, CellTiter-Glo, duplicate, MRP-1 activator project, pilot screen (AID 807;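 active means viability increase at or above a cutoff of the median across tested compounds plus 3 SD, cut at about 8.5% in these data, passing the limit was not always enough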;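 further: compound pretreatment 18-22 h then 72 h combined with doxorubicin; 0% = doxorubicin alone and 100% = vehicle without doxorubicin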); conditions: H69AR viability with doxorubicin, CellTiter-Glo luminescence; at 10 µM; hits give high values
# [4] = viability of HCT116 without oncogenic beta-catenin – human colon tumor cells, pilot screen (AID 823); conditions: HCT116 beta-catenin knockout viability, CellTiter-Glo, 60 h; at 10 µM; hits give low values;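 further: 0% = wells killed by 20 µM Hyamine and 100% = untreated DMSO cell wells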
# [5] = viability of PTEN-null HCT116 cells – cell-based, HCT116 clonal line, CellTiter-Glo, pilot screen (AID 824;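 active means viability at or below 27.92% in each of two runs, the all-compound median minus 4 SD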;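 further: 0% = 20 µM Hyamine control and 100% = vehicle cell control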); conditions: HCT116 PTEN-deleted viability, 60 h, at 10 µM, hits give low values
# [6] = RAM pathway blockade in budding yeast – dse1pr::URA3 reporter, 5-FOA selection, pilot screen (AID 869;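 active means inhibition over a set limit, the all-compound mean plus 3 SD, in both replicate runs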;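 further: 0% = DMSO wells with no growth and 100% = 10 µM 1-NA-PP1 with full growth; RAM network block rescues cells from 5-FOA so hits raise OD615 growth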); conditions: S. cerevisiae dse1pr::URA3 5-FOA growth, OD615, 2 d; at 10 µM; hits give high values; strain carries analog-sensitive mutant Cbk1 kinase
# [7] = RAM signaling pathway blockade in yeast – S. cerevisiae, Pdr1DBD-CYC8 efflux-inhibited sensitized strain, primary screen (AID 1298;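 active means RAM network inhibition above 8.4% in each of two replicates, 3 SD over the compound average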;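 further: 0% = DMSO untreated cells without growth and 100% = 10 µM 1-NA-PP1 full growth; higher means more yeast growth rescued from 5-FOA killing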); conditions: S. cerevisiae cbk1-as DSE1-URA3 strain, 5-FOA growth OD615, 2 d; at 50 µM; hits give high values
Structure (SMILES),growth inhibition [1],growth inhibition [2],viability increase [3],viability [4],viability [5],inhibition [6],RAM network inhibition [7]
CCn1c2c(c3cc(Cl)ccc31)CCCC2=O,-8.81%,-10.1%,-0.32%,96%,97.8%,0.915%,4.07%
Cc1ccc(-c2nc3ncccc3o2)cc1NC(=O)Cc1ccc(Cl)cc1,-17.4%,-10.8%,-4.9%,81.8%,82.9%,2.07%,1.75%
CC(=O)Nc1ccc(NC(=O)c2ccco2)cc1,-9.41%,-14.5%,-2.09%,94.1%,96.8%,-0.19%,2.4%
O=C1Nc2ccc(S(=O)(=O)N3CCCCCC3)c3cccc1c23,-0.465%,-4.72%,-2.03%,95.2%,86.2%,1.57%,0.81%
COc1ccc(OC)c2c1sc(=NC(=O)C(C)(C)C)n2C,-7.64%,6.31%,-6.23%,84.1%,79.6%,3.72%,6.93%
O=C(Nc1nnc(-c2ccc(F)cc2)o1)c1ccco1,-6.49%,-4.85%,-3.74%,97.5%,92.8%,1.46%,0.1%
O=C(NCc1ccc2c(c1)OCO2)c1cc2c(s1)CSC2,-4.81%,3.8%,-1.75%,99.2%,95.5%,1.75%,0.94%
CC(c1ccccc1F)n1cc(C(=O)NCc2ccncc2)nn1 (stereo not drawn),-19.2%,-8.25%,-0.75%,96.3%,94.9%,1.86%,4.53%
Cc1c(Cl)cccc1NC(=O)CN1C(=O)CSc2ncccc21,-2.14%,-0.53%,-1.13%,97.6%,89.5%,-0.01%,-0.13%
CC(C)(C)C1CCc2c(sc(NC(=O)c3cc(C4CC4)on3)c2C#N)C1 (stereo not drawn),-2.48%,-5.6%,-1.27%,96.8%,90.5%,3.56%,2.83%
Cc1cc(NS(=O)(=O)c2ccccc2)c(C)c(Cl)c1O,-8.22%,-15.3%,-4.31%,1.97% (active),3.14% (active),2.38%,6.4%
COc1cccc(C2NC(C)(C(=O)O)C3C(=O)N(C(C)C)C(=O)C23)c1O (stereo not drawn),2.59%,1.56%,-1.19%,91.5%,91.3%,1.82%,2.7%
O=C(c1ccc(CS(=O)(=O)c2ccccc2)o1)N1CCOCC1,-12.2%,-15.5%,-0.71%,105%,95.8%,1.19%,3.8%
CCN(CC)CCN=C1CCCc2ccccc2N1,-1.96%,5.53%,-2.11%,86.9%,87%,2.3%,0.67%
Cc1cc(N=CC2=C(O)CC(C)(C)CC2=O)no1,-11.7%,-3.7%,0.49%,93.2%,104%,1.94%,1.04%
CCSC1=C(C#N)C(c2ccccc2C)CC(=O)N1 (stereo not drawn),-9.12%,-23.4%,-2.22%,92.5%,87.7%,1.98%,4.78%
COc1ccccc1N1CCN(Cc2cc(Br)c(O)c3ncccc23)CC1,96.8% (active),98.6% (active),-6.58%,6.37% (active),6.17% (active),-0.8%,-1.73%
CC1=C(C(=O)OCCOc2ccccc2)C(c2ccc(C)o2)C2=C(CC(C)(C)CC2=O)N1 (stereo not drawn),-17.6%,-10.8%,-0.88%,78.2%,78.6%,1.73%,7.5%
CCOc1cccc(C(=O)Nc2cccc(-c3nnc(-c4ccccc4)o3)c2)c1,-8.09%,6.69%,-3%,51.9%,48.5%,0.02%,2.46%
CNC(=O)c1c(N)sc2c1CCCCC2,-2.01%,8.19%,-3.12%,88.8%,88.1%,1.19%,4.13%
CN(C)Cc1nc2c([nH]1)c(=O)n(C)c(=O)n2C,-6.75%,-18%,-1.31%,95.1%,92.7%,1%,4.51%
COc1ccc(N2CSC3=C(C#N)C(c4ccc(OC)c(OC)c4)CC(=O)N3C2)c(OC)c1 (stereo not drawn),18.8%,22.1%,-4.13%,79.5%,81.7%,1.88%,0.93%
O=C(CCCC1=NS(=O)(=O)c2ccccc2N1)N1CCN(c2ccc(Cl)cc2)CC1,-17.7%,-0.86%,-0.04%,91.7%,78.3%,0.37%,0.9%
O=C1Nc2ccc(S(=O)(=O)N3CCCC3C(=O)O)c3cccc1c23 (stereo not drawn),1.8%,-5.75%,-2.22%,92.8%,96.8%,0.57%,0.21%
